Measured values taken from ChEMBL document CHEMBL3526018, “Metabolites of PPI-2458, a selective, irreversible inhibitor of methionine aminopeptidase-2: structure determination and in vivo activity” (Drug Metab Dispos, 2013).
One block for each compound: values may come before it. Active and inactive are the calls of the source. The calls are words filed in the database; no cut-off is given here.

What was measured:
[1] = target: Methionine aminopeptidase 2 (Homo sapiens) (UniProt P50579); experiment: Inhibition of human MetAP2 assessed as remaining enzyme activity after 8 hrs; design: concentration or dose not given beside the values
Methionine aminopeptidase 2 (Homo sapiens), sequence (P50579 2-478 limits assumed): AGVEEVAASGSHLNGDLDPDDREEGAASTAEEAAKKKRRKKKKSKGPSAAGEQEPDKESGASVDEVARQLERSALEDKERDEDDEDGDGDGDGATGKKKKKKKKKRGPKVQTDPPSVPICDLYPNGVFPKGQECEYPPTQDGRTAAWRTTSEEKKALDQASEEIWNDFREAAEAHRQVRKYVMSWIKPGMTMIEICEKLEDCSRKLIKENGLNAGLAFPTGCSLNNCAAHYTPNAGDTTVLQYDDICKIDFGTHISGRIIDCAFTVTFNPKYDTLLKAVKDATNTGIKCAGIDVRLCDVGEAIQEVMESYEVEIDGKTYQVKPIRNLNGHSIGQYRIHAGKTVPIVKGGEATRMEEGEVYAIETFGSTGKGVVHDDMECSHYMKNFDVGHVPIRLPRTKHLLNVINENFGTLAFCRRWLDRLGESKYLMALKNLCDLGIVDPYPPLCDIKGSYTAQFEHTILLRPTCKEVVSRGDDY
In short: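 The hMetAP2 assay follows the fraction of active enzyme remaining during an 8 h incubation with inhibitor, relative to an enzyme-only control.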

Rattus norvegicus [2] = experiment: Inhibition of MetAP2 level in Sprague-Dawley rat lung assessed as free enzyme level at 0.3 mg/kg, iv by ELISA; assay type: functional, organism-based; design: dose 0.3 mg/kg
In short: (§1)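 Male Sprague-Dawley rats (200-225 g, n=3 per group) were dosed once IV at 0.3 mg/kg or PO at 0.3 or 3.0 mg/kg, in 11% HPCD in water. Blood, liver, lung, thymus and pooled non-mesenteric lymph nodes were taken at ~24 h and lysed or homogenized with NP-40. Free MetAP2 was measured by ELISA and expressed as % of vehicle.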

Rattus norvegicus [3] = experiment: Inhibition of MetAP2 level in Sprague-Dawley rat liver assessed as free enzyme level at 0.3 mg/kg, iv by ELISA; assay type: functional, organism-based; design: dose 0.3 mg/kg; in short: as §1
Rattus norvegicus [4] = experiment: Inhibition of MetAP2 level in Sprague-Dawley rat whole blood assessed as free enzyme level at 0.3 mg/kg, iv by ELISA; assay type: functional, organism-based; design: dose 0.3 mg/kg; in short: as §1
Liver microsome [5] = experiment: Retention time in dog liver microsomes treated with at 5 mM PPI-2458 by LC/MS analysis; assay type: ADME, Canis lupus familiaris; conditions: 5000 µM
In short: (§2)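 Liver microsomes (pooled male/female) in 100 mM KPO4 pH 7.4 with PPI-2458 (5 mM stock), pre-incubated 5 min at 37°C, then 10 mM NADPH added; 20 min at 37°C with shaking. Time-zero and no-NADPH controls. Quenched with CH3CN; supernatant dried and redissolved in water. Analysed by LC-MS, ESI+ full scan 300–800 amu, C18 column, 10→50% B gradient.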

[6] = Retention time in mouse liver microsomes treated with at 5 mM PPI-2458 by LC/MS analysis; assay type: ADME; conditions: 5000 µM; in short: as §2
Rattus norvegicus [7] = experiment: Inhibition of MetAP2 level in Sprague-Dawley rat liver assessed as free enzyme level at 3 mg/kg, po by ELISA; assay type: functional, organism-based; design: dose 3 mg/kg; in short: as §1
Rattus norvegicus [8] = experiment: Inhibition of MetAP2 level in Sprague-Dawley rat thymus assessed as free enzyme level at 0.3 mg/kg, po by ELISA; assay type: functional, organism-based; design: dose 0.3 mg/kg; in short: as §1
Rattus norvegicus [9] = experiment: Inhibition of MetAP2 level in Sprague-Dawley rat thymus assessed as free enzyme level at 3 mg/kg, po by ELISA; assay type: functional, organism-based; design: dose 3 mg/kg; in short: as §1
Liver microsome [10] = experiment: Retention time in rat liver microsomes treated with at 5 mM PPI-2458 by LC/MS analysis; assay type: ADME; conditions: 5000 µM; in short: as §2
Rattus norvegicus [11] = experiment: Inhibition of MetAP2 level in Sprague-Dawley rat lymph nodes assessed as free enzyme level at 3 mg/kg, po by ELISA; assay type: functional, organism-based; design: dose 3 mg/kg; in short: as §1
Rattus norvegicus [12] = experiment: Inhibition of MetAP2 level in Sprague-Dawley rat lung assessed as free enzyme level at 3 mg/kg, po by ELISA; assay type: functional, organism-based; design: dose 3 mg/kg; in short: as §1
[13] = Retention time in monkey liver microsomes treated with at 5 mM PPI-2458 by LC/MS analysis; assay type: ADME, Macaca mulatta; conditions: rhesus monkey, 5000 µM; in short: as §2
Rattus norvegicus [14] = experiment: Inhibition of MetAP2 level in Sprague-Dawley rat thymus assessed as free enzyme level at 0.3 mg/kg, iv by ELISA; assay type: functional, organism-based; design: dose 0.3 mg/kg; in short: as §1
Liver microsome [15] = experiment: Retention time in human liver microsomes treated with at 5 mM PPI-2458 by LC/MS analysis; assay type: ADME; conditions: 5000 µM; in short: as §2
Rattus norvegicus [16] = experiment: Inhibition of MetAP2 level in Sprague-Dawley rat lymph nodes assessed as free enzyme level at 0.3 mg/kg, iv by ELISA; assay type: functional, organism-based; design: dose 0.3 mg/kg; in short: as §1
Rattus norvegicus [17] = experiment: Inhibition of MetAP2 level in Sprague-Dawley rat liver assessed as free enzyme level at 0.3 mg/kg, po by ELISA; assay type: functional, organism-based; design: dose 0.3 mg/kg; in short: as §1
[18] = target: Methionine aminopeptidase 2 (Homo sapiens) (UniProt P50579); experiment: Inhibition of human MetAP2 activity after end of experiment; design: scale not given: the % may be the effect or the level left
Rattus norvegicus [19] = experiment: Inhibition of MetAP2 level in Sprague-Dawley rat whole blood assessed as free enzyme level at 3 mg/kg, po by ELISA; assay type: functional, organism-based; design: dose 3 mg/kg; in short: as §1
Rattus norvegicus [20] = experiment: Inhibition of MetAP2 level in Sprague-Dawley rat whole blood assessed as free enzyme level at 0.3 mg/kg, po by ELISA; assay type: functional, organism-based; design: dose 0.3 mg/kg; in short: as §1
Rattus norvegicus [21] = experiment: Inhibition of MetAP2 level in Sprague-Dawley rat lymph nodes assessed as free enzyme level at 0.3 mg/kg, po by ELISA; assay type: functional, organism-based; design: dose 0.3 mg/kg; in short: as §1
Rattus norvegicus [22] = experiment: Inhibition of MetAP2 level in Sprague-Dawley rat lung assessed as free enzyme level at 0.3 mg/kg, po by ELISA; assay type: functional, organism-based; design: dose 0.3 mg/kg; in short: as §1

Activity [1]: 90%
Compound: CO[C@@H]1[C@H](OC(=O)N[C@@H](C(N)=O)C(C)C)CC[C@]2(CO2)[C@H]1[C@@]1(C)O[C@@H]1CCC(C)(C)O

Retention_time (Liver microsome [5]): 20.8 min
Retention_time [6]: 20.8 min
Retention_time (Liver microsome [10]): 20.8 min
Retention_time [13]: 20.8 min
Retention_time (Liver microsome [15]): 20.8 min
Activity [18]: 90%
Activity [1]: 10%
Compound: CO[C@@H]1[C@H](OC(=O)N[C@@H](C(N)=O)C(C)C)CC[C@]2(CO2)[C@H]1[C@@]1(C)O[C@@H]1C[C@H]1OC1(C)C
inhibition (Rattus norvegicus [2]): Active
inhibition (Rattus norvegicus [3]): Active
inhibition (Rattus norvegicus [4]): Active
inhibition (Rattus norvegicus [7]): Active
inhibition (Rattus norvegicus [8]): inactive
inhibition (Rattus norvegicus [9]): Active
inhibition (Rattus norvegicus [11]): Active
inhibition (Rattus norvegicus [12]): Active
inhibition (Rattus norvegicus [14]): Active
inhibition (Rattus norvegicus [16]): Active
inhibition (Rattus norvegicus [17]): inactive
inhibition (Rattus norvegicus [19]): Active
inhibition (Rattus norvegicus [20]): inactive
inhibition (Rattus norvegicus [21]): inactive
inhibition (Rattus norvegicus [22]): inactive

Activity [1]: 39%
Compound: CO[C@@H]1[C@H](OC(=O)N[C@@H](C(N)=O)C(C)(C)O)CC[C@]2(CO2)[C@H]1[C@@]1(C)O[C@@H]1C[C@@H]1OC1(C)C

Retention_time (Liver microsome [5]): 17.6 min
Retention_time [6]: 17.6 min
Retention_time (Liver microsome [10]): 17.6 min
Retention_time [13]: 17.6 min
Retention_time (Liver microsome [15]): 17.6 min
Activity [18]: 90%
Activity [1]: 9%
Compound: CO[C@@H]1[C@H](OC(=O)N[C@@H](C(N)=O)C(C)C)CC[C@]2(CO2)[C@H]1[C@@]1(C)O[C@@H]1C/C=C(\C)CO
inhibition (Rattus norvegicus [2]): Active
inhibition (Rattus norvegicus [3]): Active
inhibition (Rattus norvegicus [4]): Active
inhibition (Rattus norvegicus [7]): Active
inhibition (Rattus norvegicus [8]): inactive
inhibition (Rattus norvegicus [9]): Active
inhibition (Rattus norvegicus [11]): Active
inhibition (Rattus norvegicus [12]): Active
inhibition (Rattus norvegicus [14]): Active
inhibition (Rattus norvegicus [16]): Active
inhibition (Rattus norvegicus [17]): inactive
inhibition (Rattus norvegicus [19]): Active
inhibition (Rattus norvegicus [20]): inactive
inhibition (Rattus norvegicus [21]): inactive
inhibition (Rattus norvegicus [22]): inactive

The next lines start with the compound.

Compound: CO[C@@H]1[C@H](OC(=O)N[C@@H](C(N)=O)C(C)C)CC[C@]2(CO2)[C@H]1[C@@]1(C)O[C@@H]1C[C@@H]1OC1(C)C
inhibition (Rattus norvegicus [2]): Active
inhibition (Rattus norvegicus [3]): Active
inhibition (Rattus norvegicus [4]): Active
Retention_time (Liver microsome [5]): 20.1 min
Retention_time [6]: 20.1 min
inhibition (Rattus norvegicus [7]): Active
inhibition (Rattus norvegicus [8]): inactive
inhibition (Rattus norvegicus [9]): Active
Retention_time (Liver microsome [10]): 20.1 min
inhibition (Rattus norvegicus [11]): Active
inhibition (Rattus norvegicus [12]): Active
Retention_time [13]: 20.1 min
inhibition (Rattus norvegicus [14]): Active
Retention_time (Liver microsome [15]): 20.1 min
inhibition (Rattus norvegicus [16]): Active
inhibition (Rattus norvegicus [17]): inactive
Activity [18]: 40%
inhibition (Rattus norvegicus [19]): Active
inhibition (Rattus norvegicus [20]): inactive
Activity [1]: 58%
inhibition (Rattus norvegicus [21]): inactive
inhibition (Rattus norvegicus [22]): inactive

Compound: CO[C@@H]1[C@H](OC(=O)N[C@@H](C(N)=O)C(C)(C)O)CC[C@]2(CO2)[C@H]1[C@@]1(C)O[C@@H]1CC=C(C)C
inhibition (Rattus norvegicus [2]): Active
inhibition (Rattus norvegicus [3]): Active
inhibition (Rattus norvegicus [4]): Active
Retention_time (Liver microsome [5]): 26.7 min
Retention_time [6]: 26.7 min
inhibition (Rattus norvegicus [7]): Active
inhibition (Rattus norvegicus [8]): Active
inhibition (Rattus norvegicus [9]): Active
Retention_time (Liver microsome [10]): 26.7 min
inhibition (Rattus norvegicus [11]): Active
inhibition (Rattus norvegicus [12]): Active
Retention_time [13]: 26.7 min
inhibition (Rattus norvegicus [14]): Active
Retention_time (Liver microsome [15]): 26.7 min
inhibition (Rattus norvegicus [16]): Active
inhibition (Rattus norvegicus [17]): Active
inhibition (Rattus norvegicus [19]): Active
inhibition (Rattus norvegicus [20]): Active
Activity [1]: 1%
inhibition (Rattus norvegicus [21]): Active
inhibition (Rattus norvegicus [22]): Active

Compound: CO[C@@H]1[C@H](OC(=O)N[C@@H](C(N)=O)C(C)(C)O)CC[C@]2(CO2)[C@H]1[C@@]1(C)O[C@@H]1C[C@H]1OC1(C)C
Activity [1]: 6%
